Legend:
Carbonic anhydrase 2 [1] = molecular target: T1, Carbonic anhydrase 2 (Homo sapiens, UniProt P00918); assay: Competitive inhibition of human carbonic anhydrase 2 esterase activity by Lineweaver-Burke plot analysis
Outline: (§1)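 Erythrocyte-purified human isozyme in the 4-nitrophenylacetate esterase assay, read at 348 nm over 3 min at 25 °C in Tris–SO4 pH 7.4. Three inhibitor concentrations are each tested against five substrate concentrations (0.15–0.75 mM). Ki and inhibition mode are taken from Lineweaver–Burk plots.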

Carbonic anhydrase 1 [2] = molecular target: T2, Carbonic anhydrase 1 (Homo sapiens, UniProt P00915); assay: Competitive inhibition of human carbonic anhydrase 1 esterase activity by Lineweaver-Burke plot analysis; outline: as §1
T2 sequence (P00915 whole entry): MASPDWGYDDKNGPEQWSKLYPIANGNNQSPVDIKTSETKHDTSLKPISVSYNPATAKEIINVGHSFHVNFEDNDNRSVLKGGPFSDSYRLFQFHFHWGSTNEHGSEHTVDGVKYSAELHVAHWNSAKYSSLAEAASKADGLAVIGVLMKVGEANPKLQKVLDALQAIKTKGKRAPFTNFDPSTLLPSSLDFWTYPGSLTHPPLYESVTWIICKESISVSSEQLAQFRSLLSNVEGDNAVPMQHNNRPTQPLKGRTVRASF

Carbonic anhydrase 2 [3] = molecular target: T1, Carbonic anhydrase 2; assay: Inhibition of human carbonic anhydrase 2 esterase activity by spectrophotometry; settings: read-out: I50
Outline: (§2)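 Enzyme purified from human erythrocytes. Esterase activity is followed as 4-nitrophenylacetate conversion to 4-nitrophenylate by absorbance at 348 nm over 3 min at 25 °C, in Tris–SO4 buffer pH 7.4. A reference cuvette lacks enzyme. Each inhibitor concentration is run in triplicate, with uninhibited control activity set to 100%. IC50 is read from %activity vs [inhibitor] plots.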

Carbonic anhydrase 1 [4] = molecular target: T2, Carbonic anhydrase 1; assay: Inhibition of human carbonic anhydrase 1 esterase activity by spectrophotometry; settings: read-out: I50; outline: as §2
Carbonic anhydrase 1 [5] = molecular target: T2, Carbonic anhydrase 1; assay: Noncompetitive inhibition of human carbonic anhydrase 1 esterase activity by Lineweaver-Burke plot analysis; outline: as §1
Carbonic anhydrase 2 [6] = molecular target: T1, Carbonic anhydrase 2; assay: Uncompetitive inhibition of human carbonic anhydrase 2 esterase activity by Lineweaver-Burke plot analysis; outline: as §1
Carbonic anhydrase 2 [7] = molecular target: T1, Carbonic anhydrase 2; assay: Noncompetitive inhibition of human carbonic anhydrase 2 esterase activity by Lineweaver-Burke plot analysis; outline: as §1
Carbonic anhydrase 1 [8] = molecular target: T2, Carbonic anhydrase 1; assay: Uncompetitive inhibition of human carbonic anhydrase 1 esterase activity by Lineweaver-Burke plot analysis; outline: as §1

Compound: O=[N+]([O-])O[C@@H]1CC2c3ccccc3C1[C@@H]2O (stereo partly drawn)
- Ki (Carbonic anhydrase 2 [1]): 196 µM
- Ki (Carbonic anhydrase 1 [2]): 18700 µM
- IC50 (Carbonic anhydrase 2 [3]): 98.1 µM
- IC50 (Carbonic anhydrase 1 [4]): 10200 µM

Compound: O=[N+]([O-])O[C@H]1CC2CCC1[C@@H]2O (stereo partly drawn)
- Ki (Carbonic anhydrase 2 [1]): 133 µM
- Ki (Carbonic anhydrase 1 [2]): 17200 µM
- IC50 (Carbonic anhydrase 2 [3]): 73.1 µM
- IC50 (Carbonic anhydrase 1 [4]): 9100 µM

Compound: O=[N+]([O-])O[C@@H]1CC2CCC1[C@@H]2O (stereo partly drawn)
- Ki (Carbonic anhydrase 2 [1]): 121 µM
- Ki (Carbonic anhydrase 1 [2]): 13600 µM
- IC50 (Carbonic anhydrase 2 [3]): 65.1 µM
- IC50 (Carbonic anhydrase 1 [4]): 7130 µM

Compound: O=[N+]([O-])O[C@@H]1CC[C@H](Br)[C@@H]2CC[C@H]1O2
- Ki (Carbonic anhydrase 1 [5]): 22500 µM
- IC50 (Carbonic anhydrase 2 [3]): 110 µM
- Ki (Carbonic anhydrase 2 [6]): 223 µM
- IC50 (Carbonic anhydrase 1 [4]): 12100 µM

Compound: O=[N+]([O-])O[C@H]1CCCCCC[C@@H]1O
- Ki (Carbonic anhydrase 2 [7]): 267 µM
- Ki (Carbonic anhydrase 1 [5]): 45200 µM
- IC50 (Carbonic anhydrase 2 [3]): 181 µM
- IC50 (Carbonic anhydrase 1 [4]): 23000 µM

Compound: O=[N+]([O-])O[C@H]1CCCC[C@@H]1O
- Ki (Carbonic anhydrase 2 [7]): 986 µM
- Ki (Carbonic anhydrase 1 [5]): 221000 µM
- IC50 (Carbonic anhydrase 2 [3]): 560 µM

Compound: O=[N+]([O-])O[C@H]1CC=CC[C@@H]1O (racemic)
- Ki (Carbonic anhydrase 2 [7]): 1370 µM
- Ki (Carbonic anhydrase 1 [5]): 274000 µM
- IC50 (Carbonic anhydrase 2 [3]): 790 µM

Compound: O=[N+]([O-])O[C@H]1CC/C=C\CC[C@@H]1O (racemic)
- Ki (Carbonic anhydrase 2 [7]): 541 µM
- Ki (Carbonic anhydrase 1 [5]): 41800 µM
- IC50 (Carbonic anhydrase 2 [3]): 243 µM
- IC50 (Carbonic anhydrase 1 [4]): 21000 µM

Compound: O=[N+]([O-])O[C@@H](CO)c1ccccc1 (single isomer, unassigned)
- Ki (Carbonic anhydrase 2 [7]): 1140 µM
- Ki (Carbonic anhydrase 1 [8]): 288000 µM
- IC50 (Carbonic anhydrase 2 [3]): 632 µM
